Structures are written as SMILES. Records with an inconclusive call do not appear. Calls of active or inactive are those of the source.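 Rule for the calls: active = signal drop in every repeat run, with half-maximal concentration at most twice the top valid concentration; inconclusive = the separate test runs give conflicting calls; inactive = inactive in every test run.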

System in the first test: not listed separately
In words: C. albicans CaCi-17 growth inhibition, confirmation, clinical isolate, Alamar Blue, dry powder (AID 602189). As to conditions: C. albicans CaCi-17 growth, Alamar Blue fluorescence, 48 h; at 26 µM (top of the series). The essentials: (§1)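 Assay system: fluconazole-resistant clinical isolate CaCi-17, whole fungal cells; Input: inoculum OD600 0.00015; Doses: compound delivered by pin transfer; Timing: 48 h compound exposure, 37 °C, static, humidified; Detection: Alamar Blue fluorescence after 2 h; Evaluation: growth inhibition, shown by reduced Alamar Blue fluorescence; Benchmarks: 10 µM amphotericin B as positive control.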
For orientation: Alamar Blue is a resazurin reagent that responds to reducing activity.
Regarding `CCOC(=O)N1C(=O)C2(CCCCC2)N(c2ccc(C)cc2)C1=S`, the activity change, negative = inhibition is -10.2% (inactive).
Consider `O=C(Nc1nc(-c2ccccc2)cs1)c1ccc(Br)s1`, for which the activity change, negative = inhibition was -6.92% (inactive).
On to `O=C(Nc1nc(-c2ccc3c(c2)CCCC3)cs1)c1ccccc1`, for which the activity change, negative = inhibition was -2.83% (inactive).
In the case of `Cc1ccc(C(=O)Nc2nnc(-c3ccccc3)o2)cc1C`, the activity change, negative = inhibition is -7.38% (inactive).
With `C=CCNC(=S)N/N=C(\C)c1ccccn1`, the activity change, negative = inhibition was -32.2% (inactive).
Consider `O=C(Nc1nc(-c2ccccn2)cs1)c1ccccc1`, for which the activity change, negative = inhibition was 57.1% (inactive).
Consider `NC(=O)c1cccc(C(=O)Nc2nc(-c3ccc4c(c3)CCCC4)cs2)c1`, for which the activity change, negative = inhibition is 21.1% (inactive).

The next test concerns C. albicans CaCi-17 growth, Alamar Blue fluorescence, 48 h. Described as above.
Details: not given
The essentials: as §1
With `Oc1c(C(c2ccccc2Cl)N2CCCCC2)ccc2cccnc12` (stereo not drawn), the AC50 (commonly the concentration giving half of the maximal activity seen) is 11.7 µM.
Take `CN1CCN(C(c2ccc(C(F)(F)F)cc2)c2ccc3cccnc3c2O)CC1` (stereo not drawn): the AC50 is 7.72 µM.
The same measure, in the same setting: then `Oc1c(CN2CCc3ccccc3C2)cc(Cl)c2cccnc12`, with 5.46 µM.
For the compound `C/C(=N\NC(=O)c1cc2ccccc2cc1O)c1ccccn1`, the AC50 is 5.54 µM.
On the same count and under the same terms, the same measure for `O=C(Nc1nc(-c2ccccn2)cs1)c1ccc(Cl)s1`: 10.5 µM.
Same read-out and setting: then `O=C(Nc1nnc(-c2ccc3c(c2)CCCC3)o1)c1ccc(Cl)cc1Cl`, with 17.3 µM; and `Oc1c(C(c2ccc(Cl)cc2)N2CCCC2)ccc2cccnc12` (stereo not drawn), with 8.73 µM; and `O=C(NNC(=S)Nc1ccc(Cl)c(Cl)c1)c1ccccn1`, with 1.86 µM.
Still for that read-out and setting: the same measure for `O=C(Nc1nc(-c2ccccn2)cs1)c1ccc(Br)s1`: 4.94 µM.
`O=C(Oc1c(Cl)cc(Cl)c2cccnc12)c1ccco1`: the AC50 was 1.5 µM.
Still for that read-out and setting: then `O=C(Nc1nnc(-c2ccc3c(c2)CCCC3)o1)c1ccccc1`, with 25.9 µM.

(Values after PubChem BioAssay AID602189 (Broad Institute, 2012).)
